Rows were chosen to be rich in hits. Some 2.4% of all compounds tested hit in one or more screens of this group.
NPY1 pot ag: NPY-Y1 receptor potentiators or agonists, primary screen, cell-based; activation, % at 3.6 µM; NPY-Y1 expressing cells, potentiator/agonist activation; 220,000 compounds, 0.37% hits; AID 1304, 2008; in the data active = activation above about 33%, passing the limit was not always enough;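 also: cells stimulated with NPY at EC10 then isoproterenol at EC100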
NPY Y2 blocker: NPY-Y2 receptor antagonists, primary screen, cell-based. 140,000 compounds, 0.99% hits. inhibition, % at 2.7 µM. AID 793, 2007. NPY-Y2 expressing cells, antagonist mode. Neuropeptide Y receptor type 2 (Homo sapiens), P49146; in the data active = inhibition above about 17%
Target sequence (P49146 whole entry, looked up): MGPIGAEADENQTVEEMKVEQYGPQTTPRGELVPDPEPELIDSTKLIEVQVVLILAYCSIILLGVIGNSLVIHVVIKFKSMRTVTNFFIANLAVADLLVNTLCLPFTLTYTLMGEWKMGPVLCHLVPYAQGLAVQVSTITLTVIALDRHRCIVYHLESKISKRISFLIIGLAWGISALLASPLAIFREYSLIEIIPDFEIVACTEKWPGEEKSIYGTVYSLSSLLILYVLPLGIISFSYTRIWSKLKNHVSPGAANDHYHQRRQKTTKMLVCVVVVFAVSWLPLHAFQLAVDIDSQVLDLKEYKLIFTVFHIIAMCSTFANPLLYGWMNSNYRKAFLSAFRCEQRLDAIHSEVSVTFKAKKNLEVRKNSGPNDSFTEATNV
NPY-Y1 antag: NPY-Y1 receptor antagonists, primary screen, cell-based | AID 1040, 2008 | inhibition, % at 3.6 µM | 200,000 compounds, 1% hits | HEK293-CNG Y1 cells, membrane potential fluorescence; NPY at EC95, then isoproterenol;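 active = inhibition above the campaign mean inhibition of all tested compounds plus 3 SD, cut at about 20% in these data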
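Material: HEK293 cells with Y1 receptor plus CNG channel; times: compound incubation 1 h at room temperature, readout 45 min post-stimulation; signal: fluorescence, membrane potential probe; read-out basis: fluorescence ratio normalized to % inhibition between controls; benchmarks: full-block control isoproterenol-only wells, zero-block control NPY plus isoproterenol wells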
NPY-Y2 PAM-ag: NPY-Y2 potentiators or agonists, primary screen, cell-based; Neuropeptide Y receptor type 2 (Homo sapiens), P49146; cells expressing NPY-Y2, potentiator/agonist read-out; activation, % at 3.6 µM; 220,000 compounds, 0.45% hits; in the data active = activation above about 27%;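 also: cells stimulated with NPY near EC25 plus isoproterenol at EC100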
S1P4 agonist: S1P4 receptor agonists, primary screen, cell-based; Sphingosine 1-phosphate receptor 4 (Homo sapiens), O95977; S1P4-expressing cell line, agonist reporter assay; activation, % at 4.98 µM; 220,000 compounds, 0.35% hits; AID 1509, 2009; in the data active = activation above about 11%
S1P4 antagonist: S1P4 receptor antagonists, primary screen, cell-based | S1P4-expressing cells, antagonist mode, reporter read-out | 220,000 compounds, 0.26% hits | AID 1510, 2009 | Sphingosine 1-phosphate receptor 4 (Homo sapiens), O95977 | inhibition, % at 4.98 µM; in the data active = inhibition above about 29%
NPY-Y1 antag ct: NPY-Y1 receptor antagonists, selectivity check, counter-screen for NPY-Y2 antagonist project, cell-based | AID 1256, 2008 | 710 compounds, 19% hits | shares compounds with NPY Y2 blocker | cell-based NPY-Y1 antagonism counterscreen | inhibition, % at 3.6 µM; in the data active = inhibition above about 20%;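 also: cells challenged with NPY then isoproterenol with cAMP sensed through a CNG channel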
NPY2 antag conf: NPY-Y2 receptor antagonists, retest of hits, confirmation, HEK293-CNG cells, membrane potential fluorescence, triplicate | shares compounds with NPY Y2 blocker | HEK293 NPY-Y2 CNG channel | inhibition, % at 2.8 µM | 710 compounds, 32% hits | AID 1257, 2008;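 active = mean inhibition of triplicate wells above the hit cutoff set in the primary screen, cut at about 17% in these data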
Large screens that a line does not name were inactive (follow-up assays come after a bar, where shown).

COc1ccc(N2CCN(Cc3nc4c(c(=O)n(C)c(=O)n4C)n3Cc3cccc(C)c3)CC2)cc1	NPY Y2 blocker 24 | NPY-Y1 antag ct inactive | NPY2 antag conf inactive
CCCc1nnc2n1N=C(c1ccc(OC)c(OC)c1)CS2	NPY Y2 blocker 19 | NPY-Y1 antag ct inactive | NPY2 antag conf inactive
COc1ccc(/C=N/NC(=O)CN(CCc2ccccc2)S(=O)(=O)c2ccc(NC(C)=O)cc2)cc1OC	NPY Y2 blocker 18 | NPY-Y1 antag ct inactive | NPY2 antag conf 44
O=C(CNC1CCCCCC1)Nc1ccc(N2CCCC2)cc1	none
CCN(CC)S(=O)(=O)c1cccc(-c2n[nH]c(=S)n2/N=C/c2ccc(Br)cc2)c1	NPY Y2 blocker 19 | NPY-Y1 antag ct inactive | NPY2 antag conf inactive
Clc1cccc(-c2nnc(SCc3nc4ccccc4[nH]3)n2Cc2ccco2)c1	none
COc1ccc(/C=N/NC(=O)CCOc2ccccc2C)cc1OC	NPY Y2 blocker 35 | NPY-Y1 antag ct inactive | NPY2 antag conf inactive
CC(C)(C)NC(=O)C(c1ccc(F)cc1)N(Cc1ccco1)C(=O)Cn1nnc(-c2cccs2)n1 (configuration not stated)	NPY Y2 blocker 24 | NPY-Y1 antag ct inactive | NPY2 antag conf inactive
CN(C)CCCSc1nc(-c2ccccc2)nc2c1CCC2	NPY Y2 blocker 21 | NPY-Y1 antag ct inactive | NPY2 antag conf 23
CCCc1cc(=O)[nH]c(SCC(=O)c2cc(C)n(CC(F)(F)F)c2C)n1	none (no result: NPY Y2 blocker)
Cc1cc(S(=O)(=O)N(Cc2cccs2)Cc2ccccc2F)ccc1-n1cnnn1	none
CCN(CC)S(=O)(=O)c1ccc2[nH]cc(C(=O)NCCCN3CCCCC3)c(=O)c2c1	none
CC(C)CCC(C)N=Cc1c(O)n(Cc2ccccc2)c(=O)c2ccccc12 (configuration not stated)	NPY Y2 blocker 21 | NPY-Y1 antag ct 27 | NPY2 antag conf 21
Cc1ccc(Nc2nc(N)nc(CN3CCN(Cc4ccc5c(c4)OCO5)CC3)n2)c(C)c1	none
COc1ccc2[nH]c(CN3CCC(CO)(CCOc4ccccc4)CC3)c(C)c2c1	none (no result: NPY Y2 blocker)
Cc1nc2c(C(=O)Nc3ccc(N4CCCC(O)C4)cc3)snc2c(=O)[nH]1 (configuration not stated)	none (no result: NPY Y2 blocker, NPY-Y1 antag)
CCN(CC)CCn1c(=N)n(CC(O)c2ccc(OC)c(OC)c2)c2ccccc21 (configuration not stated)	none (no result: NPY Y2 blocker)
COc1ccc(-c2csc(Nc3ccc(C)cn3)n2)cc1OC	none (no result: NPY Y2 blocker)
COc1ccc(N2C(=O)/C(=C\c3ccco3)N=C2SCC(=O)N(C(C)C)C(C)C)cc1Cl	NPY Y2 blocker 18 | NPY-Y1 antag ct inactive | NPY2 antag conf inactive
O=C(NC(=S)Nc1ccc(CN2CCCCC2)cc1)c1ccco1	none (no result: NPY Y2 blocker)
Cc1ccc(Cl)cc1NC(=O)C(NS(=O)(=O)c1cccs1)c1ccccc1 (configuration not stated)	none
CCOC(=O)CSc1nc2ccccc2c(=O)n1Cc1ccco1	none
CCS(=O)(=O)N1Cc2ccccc2CC1C(=O)NC(C)C12CC3CC(CC(C3)C1)C2 (configuration not stated)	NPY Y2 blocker 19 | NPY-Y1 antag ct inactive | NPY2 antag conf inactive
CCC(C)NC(=O)CN(c1cc(Cl)ccc1OC)S(C)(=O)=O (configuration not stated)	none
CCOC(=O)C(/C(N)=N/C(=O)Nc1ccccc1)=C(\C)O	none
Cc1[nH]nc2c1C(c1ccc(Cl)cc1)C(C#N)=C(N)O2 (configuration not stated)	none
CC1CCN(c2ccccc2NC(=S)NC(=O)c2cccs2)CC1	NPY Y2 blocker 21 | NPY-Y1 antag ct 20 | NPY2 antag conf inactive
CCOC(=O)c1cncc(C#CCOC(=O)Nc2ccc(OC(F)(F)F)cc2)c1	none (no result: NPY Y2 blocker, NPY-Y1 antag)
CCC(C)(C)n1nnnc1C(c1ccccc1)N1CCN(C2CCCC2)CC1 (configuration not stated)	NPY Y2 blocker 20 | NPY-Y1 antag ct inactive | NPY2 antag conf inactive
CCn1ncc(C2=NOC(C(=O)NCc3ccc(Cl)cc3)C2)c1C (configuration not stated)	none
O=C(NC1CCCCC1)C(c1cccnc1)N(CCc1ccccc1)C(=O)Cc1cccs1 (configuration not stated)	NPY Y2 blocker 22 | NPY-Y1 antag ct inactive | NPY2 antag conf inactive
Cc1ccc(C(=O)Nc2cc(=O)n(C)c(=O)n2C)cc1C	none
O=C(C1CCC1)N1CCc2cc(S(=O)(=O)Nc3ccc4c(c3)OCO4)ccc21	NPY Y2 blocker 19 | NPY-Y1 antag ct inactive | NPY2 antag conf inactive
CCOC(=O)C1=C(C)N(c2nonc2NC(C)=O)C(N)=C(C#N)C1c1ccccc1F (configuration not stated)	none
CCN(CC)S(=O)(=O)c1cc(C(=O)Oc2cccc(-c3cnc4ccccc4n3)c2)ccc1OC	NPY Y2 blocker 20 | NPY-Y1 antag ct 31 | NPY2 antag conf inactive
COc1ccc(CC(NC(C)=O)C(=O)N2CCN(C(=O)N(C(C)C)C(C)C)CC2)cc1 (configuration not stated)	none
COc1cc2c3nnc(-c4ccc(F)cc4)c-3cn(Cc3ccc(F)cc3)c2cc1OC	none
COc1cccc(C(c2nnnn2Cc2ccccc2)N2CCN(C3CCCC3)CC2)c1OC (configuration not stated)	NPY Y2 blocker 18 | NPY-Y1 antag ct inactive | NPY2 antag conf inactive
Cc1ccccc1Oc1ncnc(N)c1[N+](=O)[O-]	none (no result: NPY Y2 blocker)
Clc1ccc(OCCSc2nnnn2C2CCCCC2)cc1	NPY Y2 blocker 22 | NPY-Y1 antag ct inactive | NPY2 antag conf 21
Cc1cccc(Cn2ncc(Cl)c(Cl)c2=O)c1	none
O=C(OCc1nnc(-c2ccccc2)o1)c1ccc2c(c1)OCO2	NPY Y2 blocker 20 | NPY-Y1 antag ct inactive | NPY2 antag conf inactive
COc1ccccc1/C=N\Nc1ccccc1[N+](=O)[O-]	none (no result: NPY Y2 blocker, NPY-Y1 antag)
Cc1ccc([N+](=O)[O-])cc1NC(=O)CN(C1CCCCC1)S(=O)(=O)c1ccc(Cl)cc1	none
COc1ccc(CNC(=O)C(NC(C)=O)C(=O)Nc2ccc(OC)cc2)cc1 (configuration not stated)	NPY Y2 blocker 21 | NPY-Y1 antag ct inactive | NPY2 antag conf inactive
CSC1=NCCN1S(=O)(=O)c1ccc(F)cc1	none (no result: NPY Y2 blocker)

High-throughput results deposited in PubChem by The Scripps Research Institute Molecular Screening Center.
